Values after ≈ are worked out from the molar mass of the structure shown.

Holding throughout (format): functional
Test [1] concerns Staphylococcus aureus. The test is described as follows: Antibacterial activity against Micrococcus pyogenes clinical isolate after 18 hrs by microdilution assay. In short, it runs like this:
(§1)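 Broth microdilution in Mueller Hinton broth, inoculum 5 × 10^5–10^6 cfu/mL final, compounds dissolved in DMSO (at most 1% in the solution), 37 °C for 18 h aerobically. Blank controls received DMSO alone; magnolol served as positive control.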
On the technique in general: Broth dilution looks for growth in wells or tubes with falling amounts of substance.

Test [2] relates to Staphylococcus aureus. The experiment in a line: Antibacterial activity against Staphylococcus aureus ATCC 25923 after 18 hrs by microdilution assay. The note with it: ATCC 25923, 18 h. In short, it runs like this:
as §1

Test [3] deals with Staphylococcus epidermidis. The experiment in a line: Antibacterial activity against Staphylococcus epidermidis ATCC 12228 after 18 hrs by microdilution assay. The following applies: ATCC 12228, 18 h. The essentials: as §1
Another test deals with Micrococcus luteus. The experiment in a line: Antibacterial activity against Micrococcus luteus ATCC 9341 after 18 hrs by microdilution assay. The note with it: ATCC 9341, 18 h. The essentials: as §1
In the next test the test system is Bacillus subtilis. The experiment in a line: Antibacterial activity against Bacillus subtilis ATCC 6633 after 18 hrs by microdilution assay. The following applies: ATCC 6633, 18 h. In short, it runs like this: as §1
The subject of another test is Bacillus cereus. The experiment in a line: Antibacterial activity against Bacillus cereus clinical isolate after 18 hrs by microdilution assay. In short, it runs like this: as §1
The test system of a further test is Escherichia coli. The experiment in a line: Antibacterial activity against Escherichia coli ATCC 25922 after 18 hrs by microdilution assay. The note with it: ATCC 25922, 18 h. In short, it runs like this: as §1
A further test concerns Shigella flexneri. The experiment in a line: Antibacterial activity against Shigella flexneri ATCC 12022 after 18 hrs by microdilution assay. The following applies: ATCC 12022, 18 h. The essentials:
as §1

Another test deals with Pseudomonas aeruginosa. The test is described as follows: Antibacterial activity against Pseudomonas aeruginosa ATCC 14502 after 18 hrs by microdilution assay. The following applies: ATCC 14502, 18 h. The essentials:
as §1

In a further test the test system is Serratia marcescens. The experiment in a line: Antibacterial activity against Serratia marcescens ATCC 25419 after 18 hrs by microdilution assay. The following applies: ATCC 25419, 18 h. The essentials:
as §1

The test system of another test is Alcaligenes faecalis. The experiment in a line: Antibacterial activity against Alcaligenes faecalis ATCC 8750 after 18 hrs by microdilution assay. The following applies: ATCC 8750, 18 h. In short, it runs like this: as §1

On to `C=C(C)[C@@H]1CC=C(C)[C@H](CC[C@H]2C(=C)CC[C@@H](C(C)(C)O)[C@]2(C)CCC(=O)OCC)[C@@]1(C)CCC(=O)O`, for which the MIC in the test on Staphylococcus aureus [1] is 50 µg/mL (≈ 96.8 µM); with Staphylococcus aureus [2] it was greater than 50 µg/mL; in test [3], 12.5 µg/mL (≈ 24.2 µM); in the test with Micrococcus luteus, greater than 50 µg/mL; against Bacillus subtilis it was 12.5 µg/mL (≈ 24.2 µM); in the test on Bacillus cereus, 3.12 µg/mL (≈ 6.04 µM). For the same compound, the MIC with Escherichia coli, against Shigella flexneri, with Pseudomonas aeruginosa, against Serratia marcescens and in the test with Alcaligenes faecalis was greater than 50 µg/mL throughout.
Turning to `C=C(C)[C@@H]1CCC(=C)[C@H](CC[C@H]2C(C)=CC[C@@H](C(=C)C)[C@]2(C)CCC(=O)O)[C@@]1(C)CCC(=O)OCC`, the MIC is 12.5 µg/mL (≈ 25.1 µM) in the test with Staphylococcus aureus [1]; 50 µg/mL (≈ 100 µM) against Staphylococcus aureus [2]; 12.5 µg/mL (≈ 25.1 µM) in test [3]; greater than 50 µg/mL in the test with Micrococcus luteus; 12.5 µg/mL (≈ 25.1 µM) with Bacillus subtilis; 3.12 µg/mL (≈ 6.26 µM) with Bacillus cereus. The MIC with Escherichia coli, with Shigella flexneri, in the test on Pseudomonas aeruginosa, in the test with Serratia marcescens and in the test on Alcaligenes faecalis was greater than 50 µg/mL each time.
As for `C=C(C)[C@@H]1CC=C(C)[C@H](CC[C@H]2C(=C)CC[C@H]3C(C)(C)[C@@H](O)CC[C@]23C)[C@@]1(C)CCC(=O)OCC` [ETHYL LANSIOLATE], the minimal inhibitory concentration (MIC) was 3.12 µg/mL (≈ 6.44 µM) with Staphylococcus aureus [1]; 6.25 µg/mL (≈ 12.9 µM) against Staphylococcus aureus [2]; 12.5 µg/mL (≈ 25.8 µM) in test [3]; 6.25 µg/mL (≈ 12.9 µM) against Micrococcus luteus; 3.12 µg/mL (≈ 6.44 µM) with Bacillus subtilis; 3.12 µg/mL (≈ 6.44 µM) in the test on Bacillus cereus. The minimal inhibitory concentration (MIC) with Escherichia coli, in the test on Shigella flexneri, in the test with Pseudomonas aeruginosa, against Serratia marcescens and against Alcaligenes faecalis was greater than 50 µg/mL in each case.
As to `C=C(C)[C@@H]1CC=C(C)[C@H](CC[C@H]2C(=C)CC[C@@H](C(C)(C)O)[C@]2(C)CCC(=O)OC)[C@@]1(C)CCC(=O)O` [LAMESTICUMIN A], the minimum inhibitory concentration (MIC) against Staphylococcus aureus [1] was 3.12 µg/mL (≈ 6.21 µM); in the test with Staphylococcus aureus [2], 6.25 µg/mL (≈ 12.4 µM); in test [3] it was 12.5 µg/mL (≈ 24.9 µM); against Micrococcus luteus, 6.25 µg/mL (≈ 12.4 µM); in the test with Bacillus subtilis it was 3.12 µg/mL (≈ 6.21 µM); in the test with Bacillus cereus, 3.12 µg/mL (≈ 6.21 µM). The minimal inhibitory concentration (MIC) with Escherichia coli, with Shigella flexneri, with Pseudomonas aeruginosa, with Serratia marcescens and with Alcaligenes faecalis was greater than 50 µg/mL each time.
Turning to `C=C1CC[C@H]2C(C)(C)[C@@H](O)CC[C@]2(C)[C@H]1CC[C@H]1C(C)=CC[C@@H](C(C)(C)O)[C@]1(C)CCC(=O)OC` [LAMESTICUMIN B], the MIC turned out to be 3.12 µg/mL (≈ 6.38 µM) against Staphylococcus aureus [1]; 6.25 µg/mL (≈ 12.8 µM) in the test on Staphylococcus aureus [2]; 12.5 µg/mL (≈ 25.6 µM) in test [3]; 3.12 µg/mL (≈ 6.38 µM) in the test on Micrococcus luteus; 3.12 µg/mL (≈ 6.38 µM) in the test on Bacillus subtilis; 3.12 µg/mL (≈ 6.38 µM) in the test with Bacillus cereus. The MIC against Escherichia coli, with Shigella flexneri, with Pseudomonas aeruginosa, in the test with Serratia marcescens and against Alcaligenes faecalis was greater than 50 µg/mL throughout.
Take `C=C1CC[C@H]2C(C)(C)[C@@H](O)CC[C@]2(C)[C@H]1CCC1=C(C)C(=O)C[C@H]2C(C)(C)C(=O)CC[C@]12C` [LAMESTICUMIN C]: the MIC in the test on Staphylococcus aureus [1] was found to be 3.12 µg/mL (≈ 6.86 µM); in the test on Staphylococcus aureus [2], 6.25 µg/mL (≈ 13.7 µM); in test [3], 12.5 µg/mL (≈ 27.5 µM); with Micrococcus luteus it was 6.25 µg/mL (≈ 13.7 µM); in the test on Bacillus subtilis it was 3.12 µg/mL (≈ 6.86 µM); in the test on Bacillus cereus it was 3.12 µg/mL (≈ 6.86 µM). In addition, the minimum inhibitory concentration (MIC) with Escherichia coli, against Shigella flexneri, against Pseudomonas aeruginosa, in the test on Serratia marcescens and in the test on Alcaligenes faecalis was greater than 50 µg/mL in each case.
`C=C1CC[C@H]2C(C)(C)C(=O)CC[C@]2(C)[C@H]1CCC1=C(C)[C@H](O)C[C@H]2C(C)(C)C(=O)CC[C@]12C` [LAMESTICUMIN D]: the minimum inhibitory concentration (MIC) against Staphylococcus aureus [1] is greater than 50 µg/mL; against Staphylococcus aureus [2] it was greater than 50 µg/mL; in [3], greater than 50 µg/mL; against Micrococcus luteus it was greater than 50 µg/mL; with Bacillus subtilis, 6.25 µg/mL (≈ 13.7 µM); against Bacillus cereus it was 3.12 µg/mL (≈ 6.86 µM). The MIC against Escherichia coli, against Shigella flexneri, against Pseudomonas aeruginosa, in the test on Serratia marcescens and with Alcaligenes faecalis was greater than 50 µg/mL each time.
As for `C=C1CC[C@H]2C(C)(C)C(=O)CC[C@]2(C)[C@H]1CCC1=C(C)[C@H](O)C[C@@H](C(=C)C)[C@]1(C)CCC(=O)OC` [LAMESTICUMIN E], the MIC with Staphylococcus aureus [1] was 6.25 µg/mL (≈ 12.9 µM); in the test with Staphylococcus aureus [2], greater than 50 µg/mL; in test [3], greater than 50 µg/mL; in the test on Micrococcus luteus it was greater than 50 µg/mL; in the test with Bacillus subtilis, 12.5 µg/mL (≈ 25.8 µM); in the test on Bacillus cereus, 3.12 µg/mL (≈ 6.44 µM). The minimal inhibitory concentration (MIC) against Escherichia coli, in the test with Shigella flexneri, against Pseudomonas aeruginosa, with Serratia marcescens and against Alcaligenes faecalis was greater than 50 µg/mL each time.
For the compound `CC1=CC[C@H]2C(C)(C)C(=O)CC[C@]2(C)[C@H]1CC/C=C(\C)CC/C=C(\C)CC[C@@H](O)C(C)(C)O` [LAMESTICUMIN F], the MIC was greater than 50 µg/mL in the test on Staphylococcus aureus [1]; greater than 50 µg/mL in the test with Staphylococcus aureus [2]; greater than 50 µg/mL in test [3]; greater than 50 µg/mL in the test with Micrococcus luteus; 12.5 µg/mL (≈ 27.2 µM) in the test with Bacillus subtilis; 3.12 µg/mL (≈ 6.8 µM) in the test on Bacillus cereus. For the same compound, the MIC against Escherichia coli, with Shigella flexneri, in the test on Pseudomonas aeruginosa, against Serratia marcescens and in the test with Alcaligenes faecalis was greater than 50 µg/mL throughout.
Consider `C=CCc1ccc(O)c(-c2cc(CC=C)ccc2O)c1` [MAGNOLOL], for which the minimum inhibitory concentration (MIC) in the test with Staphylococcus aureus [1] was determined as 25 µg/mL (≈ 93.9 µM); against Staphylococcus aureus [2], 25 µg/mL (≈ 93.9 µM); in test [3], 12.5 µg/mL (≈ 46.9 µM); against Micrococcus luteus it was 12.5 µg/mL (≈ 46.9 µM); in the test with Bacillus subtilis, 12.5 µg/mL (≈ 46.9 µM); in the test with Bacillus cereus it was 12.5 µg/mL (≈ 46.9 µM). Moreover, the MIC in the test on Escherichia coli, in the test with Shigella flexneri, against Pseudomonas aeruginosa, against Serratia marcescens and in the test with Alcaligenes faecalis was greater than 50 µg/mL throughout.

In general, MIC refers to the lowest concentration that inhibits growth of the organism.

The values above are taken from ChEMBL document CHEMBL1781965, “Onoceranoid-type triterpenoids from Lansium domesticum” (2011).
